Measured values: ChEMBL document CHEMBL1139285, “TRAIL-enhancing activity of Erythrinan alkaloids from Erythrina velutina” (Bioorg Med Chem Lett, 2009)
≈ marks a conversion by molar mass, not a printed value.

Tests used:
[1] = test system: Jurkat; assay: Growth inhibition of human Jurkat cells at 50 ug/mL; type: functional
[2] = test system: Jurkat; assay: Growth inhibition of human Jurkat cells; type: functional, cell-based
[3] = test system: Jurkat; assay: Cytotoxicity against human Jurkat cells in presence and relative to TRAIL; type: functional, cell-based
Outline: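 Jurkat cell proliferation test run with each isolate in combination with TRAIL, to measure enhancement of TRAIL cytotoxicity; values expressed relative to the cell proliferation rate at 0.125.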

[4] = test system: Jurkat; assay: Cytotoxicity against human Jurkat cells in presence and relative to TRAIL at 50 ug/mL; type: functional
Outline: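 Proliferation assay in Jurkat cells exposed to each isolated alkaloid together with TRAIL. Results are expressed relative to the cell proliferation rate at […].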

| SMILES | inhibition at 50 µg/mL [1] | IC50 [2] | IC50 [3] | inhibition at 50 µg/mL [4] |
| --- | --- | --- | --- | --- |
| CO[C@H]1C=CC2=CC(=O)N3CCc4cc5c(cc4[C@]23C1)OCO5 | 37% | > 50 µg/mL | 22 µg/mL (≈ 70.7 µM) |  |
| COc1cc2c(cc1O)CC[N+]1([O-])CC=C3C=C[C@H](OC)C[C@]321 (stereo not given in full) | 2.4% | > 50 µg/mL | > 50 µg/mL | 18.9% |
| O=c1cc(-c2ccc(O)cc2)oc2cc(O)cc(O)c12 [APIGENIN] |  | 30 µg/mL (≈ 111 µM) | 6.7 µg/mL (≈ 24.8 µM) |  |
| COC(=O)c1cc2c(cn1)CCN1CC=C3C=C[C@H](OC)C[C@]321 [ERYMELANTHINE] | 1.1% | > 50 µg/mL | > 50 µg/mL | 24.2% |
| COc1cc2c(cc1O)CCN1CC=C3C=C[C@H](OC)C[C@]321 [ERYSODINE] |  | 10.8 µg/mL (≈ 36.1 µM) | 4.9 µg/mL (≈ 16.4 µM) |  |
| COc1cc2c(cc1OC)[C@]13C[C@@H](OC)C=CC1=CCN3CC2 [ERYSOTRINE] | 45% | > 50 µg/mL | 7.2 µg/mL (≈ 23 µM) |  |
| COc1cc2c(cc1O)[C@]13C[C@@H](OC)C=CC1=CCN3CC2 [ERYSOVINE] |  | 24 µg/mL (≈ 80.2 µM) | 14.2 µg/mL (≈ 47.4 µM) |  |
| CO[C@H]1C=CC2=CCN3CCc4cc5c(cc4[C@]23C1)OCO5 [ERYTHRALINE] |  | 23 µg/mL (≈ 77.3 µM) | 5 µg/mL (≈ 16.8 µM) |  |
| COc1cc2c(cc1O[C@@H]1O[C@H](CO)[C@@H](O)[C@H](O)[C@H]1O)CCN1CC=C3C=C[C@H](OC)C[C@]321 [GRYCOERYSODINE] | 4.7% | > 50 µg/mL | 44 µg/mL (≈ 95.3 µM) |  |
| C[N+](C)(C)[C@H](Cc1c[nH]c2ccccc12)C(=O)[O-] [HYPAPHORINE] | 5.8% | > 50 µg/mL | > 50 µg/mL | 20% |
| CC[C@]1(O)C[C@H]2CN(CCc3c([nH]c4ccccc34)[C@@](C(=O)OC)(c3cc4c(cc3OC)N(C=O)[C@H]3[C@@](O)(C(=O)OC)[C@H](OC(C)=O)[C@]5(CC)C=CCN6CC[C@]43[C@@H]65)C2)C1 [VINCRISTINE] |  | 0.0031 µg/mL (≈ 0.00376 µM) |  |  |
